# PAD4 inh – blocks human protein arginine deiminase 4; recombinant PAD4, RCA probe fluorescence polarization; inhibition, % at 6.36 µM; 330,000 compounds, 0.41% hits; AID 485272;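 active = percent inhibition above a cutoff equal to the mean of all tested compounds plus 3 SD, cut at about 15% in these data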;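 note: 0% = PAD4 with RCA probe and DMSO and 100% = probe without PAD4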
# RBBP9 inhibitor – blocks human serine hydrolase RBBP9 | inhibition, % at 7.94 µM | 220,000 compounds, 0.2% hits | AID 1515 | O75884 | recombinant RBBP9, FP-Rh probe fluorescence polarization;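 active = inhibition above the campaign mean of all tested compounds plus 3 SD, cut at about 14% in these data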;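 note: plate controls were DMSO wells with RBBP9 for no effect and wells lacking RBBP9 protein for full effect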
# Target sequence (O75884 whole entry, looked up): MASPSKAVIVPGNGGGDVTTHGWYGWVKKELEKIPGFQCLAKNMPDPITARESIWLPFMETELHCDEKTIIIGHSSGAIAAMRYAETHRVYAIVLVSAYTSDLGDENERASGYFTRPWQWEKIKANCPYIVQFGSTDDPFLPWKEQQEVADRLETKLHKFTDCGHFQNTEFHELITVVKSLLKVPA
#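 System: RBBP9 protein / Buffer or medium: Tris/NaCl buffer pH 8.0 with 0.1% Pluronic / Probe or stimulus: Serine-hydrolase probe FP-Rh, 375 nM pre-mixing / Dosing: 7.94 µM single dose, 0.794% DMSO / Times: enzyme-compound preincubation 30 min, then probe labeling 45 min, 25 °C / Technique: fluorescence polarization (mP), excitation 525 nm, emission 598 nm / Replication: singlicate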
# PRMT1 FP inh – blocks human protein arginine methyltransferase 1; recombinant PRMT1, activity-based probe fluorescence polarization; Q99873; 370,000 compounds, 1.3% hits; inhibition, % at 2.79 µM; AID 652257;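 active = inhibition above about 21% made by adding two undisclosed values, limit read from the data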
# GSTO1 inh – blocks human GSTO1 in RBBP9 counter-screen; AID 1974; P78417; inhibition, % at 5.96 µM; 300,000 compounds, 1.1% hits; recombinant GSTO1, activity-based probe fluorescence polarization;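 active = inhibition above the campaign mean inhibition plus 3 SD, cut at about 35% in these data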;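 note: 0% = GSTO1-1 with DMSO and 100% = wells lacking GSTO1-1 enzyme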
# Target sequence (P78417 whole entry, looked up): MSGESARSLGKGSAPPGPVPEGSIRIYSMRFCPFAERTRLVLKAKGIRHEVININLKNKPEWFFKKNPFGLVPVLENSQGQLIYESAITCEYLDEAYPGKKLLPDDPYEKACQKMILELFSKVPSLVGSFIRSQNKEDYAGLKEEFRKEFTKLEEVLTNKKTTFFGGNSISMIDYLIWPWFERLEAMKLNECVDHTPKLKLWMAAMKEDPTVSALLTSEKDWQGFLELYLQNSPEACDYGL
# SIAE inh – human SIAE inhibition, primary screen. SIAE FP-Rh probe binding, fluorescence polarization. inhibition, % at 9.66 µM. 370,000 compounds, 0.69% hits;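 active = inhibition above a cutoff: mean of compounds within the control limits plus 3 SD of those, cut at about 17% in these data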;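 note: 0% = plate median of compound wells and 100% = probe without SIAE protein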
# Active calls of the source: *; . = not tested or not shown. The list is not random: actives were taken first. Their share in the collection is about 2.7%.
SMILES,PAD4 inh,RBBP9 inhibitor,PRMT1 FP inh,GSTO1 inh,SIAE inh
Cc1nc2sccn2c1P(c1c(C)nc2sccn12)c1c(C)nc2sccn12,-1.5,-12.3,-4.3,-3.9,17.4*
CN(C)c1ccc(N2C(=O)CSC2=S)cc1,-36.6,3.9,23.5*,-65.0,-15.1
COc1ccc(CCNC(=O)CSc2ccccc2)cc1OC,1.1,-8.9,-0.5,0.0,7.2
COc1cc2[nH]c3c(Cl)ncnc3c2cc1OC,-1.8,-1.5,1.4,9.4,-1.0
O=C(CCl)c1ccc2c(c1)CCN2C(=O)C1CC1,-2.7,-2.8,.,57.4*,.
COc1ccc(C(=O)Nc2ccc(NC(=O)c3cccs3)cn2)cc1,1.3,.,2.5,-4.1,-11.7
Cn1c(=NC(=O)CS(=O)(=O)c2ccccc2)sc2cc(F)ccc21,.,.,6.0,.,1.4
CCc1nc2sc3c(c2c(=O)n1NC(=O)CCl)CCCC3,2.2,-13.7,2.5,58.4*,-1.4
O=C(O)CN1C(=O)/C(=C\c2ccccc2OCc2ccccc2)SC1=S,.,.,11.4,.,-6.2
C[C@@H]1CCCCO[C@H](CN(C)Cc2ccc(C(=O)O)cc2)[C@@H](C)CN([C@H](C)CO)C(=O)c2cc(N(C)C)ccc2O1,.,.,0.2,.,7.1
CC1=C(C(=O)Nc2nc3ccccc3s2)C(c2ccco2)C(C#N)=C(SCC(=O)NC2CCCCC2)N1 (centres undefined),-6.3,-22.8,13.1,-14.3,-18.4
S=C1Cc2ccccc2N1,.,-2.5,34.8*,.,5.7
CC(=O)Nc1ccc(NC(=O)CCS(=O)(=O)c2ccc3c(c2)oc(=O)n3C)cc1,1.4,.,1.4,1.9,0.8
O=C1CSC(=S)N1Nc1ccccc1,.,.,23.6*,.,-23.9
CCc1cc(C(=O)N/N=C/c2ccc(O)cc2)c2ccccc2n1,3.0,.,3.0,6.8,6.4
COc1ccc(NC(=O)c2cccnc2)c(OC)c1,-5.6,-3.9,1.4,-1.4,-2.9
CCOC(=O)c1c(C)[nH]c(C)c1C(=O)COC(=O)c1c(OC)cccc1OC,-1.8,-9.5,-0.8,2.7,-3.0
Cc1ccc(N(C)C)cc1,.,.,2.1,.,3.9
O=C(Nc1ccc2nc(-c3ccco3)c(-c3ccco3)nc2c1)N1CCN(c2ccccn2)CC1,1.4,-0.4,48.0*,32.9,21.6*
O=C(NC(Cc1ccccc1)C(=O)O)/C(=C\c1ccco1)NC(=O)c1ccccc1Br (centres undefined),-0.5,-9.7,23.7*,3.0,-6.7
COc1ccc(/C=N/Nc2cc(N(C)C)nc(N(C)C)n2)cc1,-9.3,-1.5,-2.7,52.4*,3.9
NS(=O)(=O)c1ccc(N=Nc2c[nH]c(=O)c(O)c2)cc1,2.9,-8.7,26.6*,64.4*,4.3
O=C(O)c1[nH]c2ccccc2c1C(c1cc(Br)ccc1O)c1c(C(=O)O)[nH]c2ccccc12,-2.6,.,1.5,59.4*,3.9
COc1ccc(N2C(=O)CC(NCC#N)C2=O)cc1 (centres undefined),-0.4,.,11.5,2.0,8.2
O=S(=O)(O)Sc1ccccc1,.,.,12.6,.,-3.4
SMILES,PAD4 inh,RBBP9 inhibitor,PRMT1 FP inh,GSTO1 inh,SIAE inh
Cc1ccc(C(C)NC(=O)c2cccs2)cc1 (centres undefined),4.2,.,-2.2,-2.2,1.5
O=C(NNC(=O)c1ccc([N+](=O)[O-])cc1)NC1CCCCC1,1.1,-11.1,-3.6,0.1,1.1
O=C(O)c1[nH]c2ccccc2c1C(c1c(F)cccc1Cl)c1c(C(=O)O)[nH]c2ccccc12,-7.0,.,1.8,41.2*,5.0
NC(=O)c1cc(S(=O)(=O)N2CCc3ccccc3C2)cs1,1.9,.,-1.9,3.2,-1.2
O=C(CN1CCC(NC(=O)Nc2ccccc2)CC1)Nc1ccccc1F,-1.7,.,0.8,3.6,-3.4
Cc1cc(-n2c(C)cc(C(=O)CSc3ccc4c(c3)OCCO4)c2C)no1,3.0,-9.8,22.3*,2.0,-2.5
O=C(CCSCCC(=O)NCc1ccco1)NCc1ccco1,-2.7,-4.2,24.1*,6.2,1.9
O=C(CN1CCCCC1)N/N=C/c1ccccc1Br,-9.4,.,-1.1,-6.0,4.6
O=C1C(C2=C(O)c3ccccc3C2=O)=Nc2ccccc21,-62.4,3.8,21.3*,-13.1,9.6
Cc1cc(-n2c(C)cc(C(=O)CCl)c2C)no1,2.8,-8.4,3.0,82.9*,5.6
CN1c2ccccc2C(O)=C(C(=S)Nc2ccccc2)S1(=O)=O,-3.6,-4.0,21.8*,-12.9,-5.7

# Screening results (PubChem)
